Measurements pooled from the literature.
Protocols differ between the studies behind these lines.
Target: Phosphorylase b kinase gamma catalytic chain, liver/testis isoform (PHKG2, Homo sapiens, UniProt P15735)
Residues used in one study (P15735 1-406): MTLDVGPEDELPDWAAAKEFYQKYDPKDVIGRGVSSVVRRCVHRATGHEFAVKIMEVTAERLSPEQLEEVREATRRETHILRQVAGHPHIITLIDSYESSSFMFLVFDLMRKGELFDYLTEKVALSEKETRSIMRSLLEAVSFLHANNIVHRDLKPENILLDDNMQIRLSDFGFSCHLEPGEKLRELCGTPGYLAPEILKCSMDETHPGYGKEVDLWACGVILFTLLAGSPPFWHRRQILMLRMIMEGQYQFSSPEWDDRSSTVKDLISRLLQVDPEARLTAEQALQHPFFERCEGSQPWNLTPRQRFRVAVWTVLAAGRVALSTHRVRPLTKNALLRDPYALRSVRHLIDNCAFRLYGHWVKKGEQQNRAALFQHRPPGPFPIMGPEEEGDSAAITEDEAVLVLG

The remaining binding of `COc1cnc(Nc2cccc(S(N)(=O)=O)c2)nc1N1CCN(c2ccccc2)C(=O)C1` is reported as 100% (binding; competition with immobilised ligand; 1 µM).
For `O=C(Nc1c[nH]nc1C(=O)NC1CCNCC1)c1cc(F)cc(F)c1`, the remaining binding was 100% (binding; competition with immobilised ligand; 1 µM).
`O=C(NCCCN1CCOCC1)c1ccc(Nc2ncc(Cl)c(-c3ccc(Cl)s3)n2)cc1` has a remaining binding of 60% (binding; competition with immobilised ligand; 1 µM).
For `F[C@@H]1CCN(c2nccc(-c3cnn4ncccc34)n2)C1`, the remaining binding was 100% (binding; 1 µM).
The remaining binding of `Cc1cnc(Nc2ccc(C(=O)N3CCC(N4CCCC4)CC3)cc2)nc1-c1cc2ccccc2s1` is reported as 51% (binding; competition with immobilised ligand; 1 µM).
For `C[C@H]1CCN(c2nccc(-c3cnn4ncccc34)n2)C1`, the remaining binding was 79% (binding; 1 µM).
`O=C(c1ccc(Nc2ncc(Cl)c(-c3cc4ccccc4s3)n2)cc1)N1CCC(N2CCCC2)CC1` has a remaining binding of 74% (binding; competition with immobilised ligand; 1 µM).
With `CNC(=O)Nc1ccc2c(c1)[C@@]1(CC2)OC(=O)N(CC(=O)N(Cc2ccc(F)cc2)[C@@H](C)C(F)(F)F)C1=O` the remaining binding was 100% (cell-free assay; competition with immobilised ligand; 1 µM).
The remaining binding of `CN(CCCC(F)(F)F)c1nccc(-c2cnn3ncccc23)n1` is reported as 100% (binding; 1 µM).
`Nc1ncc2c(n1)-c1c([nH]c3ccc(C#CC4CC4)cc13)CCCC2` gave a remaining binding of 100% (binding; competition with immobilised ligand; 1 µM).
For `N[C@H]1CCN(c2nccc(-c3cnn4ncccc34)n2)C1`, the remaining binding was 77% (binding; 1 µM).
For `O=C(Nc1ccc(Oc2ccc(F)cc2)cc1)N1CCc2ncccc2[C@H]1c1ccc(F)cc1`, the remaining binding was 100% (cell-free assay; competition with immobilised ligand; 1 µM).
For `C[C@@H](c1ccc(-n2cnc3c(N)ncnc32)cc1)N1CCc2nn(C)c(Cc3ccccc3)c2C1=O`, the remaining binding was 100% (binding; competition with immobilised ligand; 0.1 µM).
For `CN(C)C(=O)Cn1cc(-c2nc([C@@](C)(c3ccc(-c4cnc(N)nc4)cc3)C3CC3)no2)cn1`, the remaining binding was 80% (cell-free assay; competition with immobilised ligand; 1 µM).
With `CN(C)c1nccc(-c2cnn3ncccc23)n1` the remaining binding was 86% (binding; 1 µM).
With `CCS(=O)(=O)c1cc2cc(C[C@@](O)(CC(C)(C)c3ccc(F)cc3C(N)=O)C(F)(F)F)[nH]c2cn1` the remaining binding was 100% (cell-free assay; competition with immobilised ligand; 1 µM).
`C=CC(=O)N1CCC(C(=O)NCC(=O)N2CCN(c3nc(-c4cnc(N)nc4C(F)F)nc(N4CCOCC4)n3)CC2)CC1` gave a remaining binding of 89% (binding; competition with immobilised ligand; 1 µM).
With `Cc1cc(-n2nc(Cc3cc(F)cc(C(F)(F)F)c3)nc2C)ccc1C(N)=O` the remaining binding was 100% (cell-free assay; competition with immobilised ligand; 1 µM).
`CCN1CCN(Cc2ccc(C(=O)Nc3ccc(C)c(Oc4ccc5c(c4)CC(=O)N5)c3)cc2C(F)(F)F)CC1` gave a remaining binding of 100% (binding; competition with immobilised ligand; 1 µM).
`O=C(NCCCC1CCCCC1)c1ccc(CNC(=O)c2cnn(-c3ccccc3)c2C(F)(F)F)cc1` has a remaining binding of 100% (cell-free assay; competition with immobilised ligand; 0.1 µM).
For `Cc1cnn2ncc(-c3ccnc(N(C)C)n3)c2c1`, the remaining binding was 95% (binding; 1 µM).
